Results published in publication PMC12123727 (BMC Cancer, 2025).
Read-outs that look alike come from different tables or passages of the source.

Experiments:
[1] = Phase 1 plasma pharmacokinetics; type: in vivo, human; settings: for increase of exposure (plasma concentration) with dose: dose range 40–80 mg BID; for AUC(0-t) / AUC(0-inf) / Cmax / half-life / Tmax / MRT last: human, plasma; for AUC(0-t): AUC0-t; for AUC(0-t) / AUC(0-inf) / Cmax: Mean ± SD; for AUC(0-inf): AUC0-∞; for half-life: T1/2, Median; for Tmax: Median; for MRT last: po
[2] = test system: Relapsed/Refractory Lymphoma; settings: cited from earlier work
[3] = Phase 1 safety evaluation; type: in vivo, human
In short: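 3 + 3 escalation of oral test compound, 40, 60 or 80 mg BID 4 h apart, 7 days on and 7 off, after a single dose on D-3. Investigators graded AEs at every visit per CTCAE v5.0. DLT was assessed over cycle 1 and covered grade 4 cytopenias, febrile or bleeding grade ≥3 cytopenias, and grade ≥3 non-hematological toxicity. Safety set: ≥1 dose and ≥1 safety evaluation.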

[4] = C1D7 compared to C1D1, 40–80 mg BID
[5] = oral, 40 mg, abexinostat continuous administration (BID, 4-h interval) on C1D1, 40 mg (n = 4)
[6] = oral, 40 mg, abexinostat continuous administration (BID, 4-h interval) on C1D7, 40 mg (n = 4)
[7] = oral, 60 mg, abexinostat continuous administration (BID, 4-h interval) on C1D1, 60 mg (n = 3)
[8] = oral, 60 mg, abexinostat continuous administration (BID, 4-h interval) on C1D7, 60 mg (n = 3)
[9] = oral, 80 mg, abexinostat continuous administration (BID, 4-h interval) on C1D1, 80 mg (n = 4)
[10] = oral, 80 mg, abexinostat continuous administration (BID, 4-h interval) on C1D7, 80 mg (n = 4)
[11] = PCYC-0403, r/r FL patients (n = 14)

SMILES: CN(C)Cc1c(C(=O)NCCOc2ccc(C(=O)NO)cc2)oc2ccccc12 [abexinostat, Abexinostat]
- average accumulation ratio for Cmax (RA-Cmax) [1, 4]: 0.94–1.48
- average accumulation ratio for the AUC (RA-AUC) [1, 4]: 1.16–1.52
- increase of exposure (plasma concentration) with dose [1]: approximately dose-proportional
- increase of exposure (plasma concentration) with dose ([1]; listed as Abexinostat): dose-proportional
- AUC(0-t) [1, 5]: 339 ± 90.9 ng·h/mL
- AUC(0-t) [1, 6]: 463 ± 32.5 ng·h/mL
- AUC(0-inf) [1, 5]: 361 ± 88.3 ng·h/mL
- AUC(0-inf) [1, 6]: 491 ± 43.7 ng·h/mL
- Cmax [1, 5]: 98.1 ± 27.6 ng/mL
- Cmax [1, 6]: 107 ± 16.3 ng/mL
- half-life [1, 5]: 221 min
- half-life [1, 6]: 290 min
- Tmax [1, 5]: 1 h
- Tmax [1, 6]: 1 h
- AUC(0-t) [1, 7]: 521 ± 60.6 ng·h/mL
- AUC(0-t) [1, 8]: 600 ± 53.8 ng·h/mL
- AUC(0-inf) [1, 7]: 563 ± 69.6 ng·h/mL
- AUC(0-inf) [1, 8]: 656 ± 72 ng·h/mL
- Cmax [1, 7]: 115 ± 24.2 ng/mL
- Cmax [1, 8]: 104 ± 26.9 ng/mL
- half-life [1, 7]: 377 min
- half-life [1, 8]: 392 min
- Tmax ([1]; oral, 60 mg, abexinostat continuous administration (BID, 4-h interval) on C1D1, 60 mg (n = 3), abexinostat value footnoted: 0.5 h after second dose): 4.55 h
- Tmax [1, 8]: 0.48 h
- AUC(0-t) [1, 9]: 603 ± 104 ng·h/mL
- AUC(0-t) [1, 10]: 767 ± 140 ng·h/mL
- AUC(0-inf) [1, 9]: 625 ± 116 ng·h/mL
- AUC(0-inf) [1, 10]: 744 ± 132 ng·h/mL
- Cmax [1, 9]: 128 ± 25.3 ng/mL
- Cmax [1, 10]: 184 ± 27 ng/mL
- half-life [1, 9]: 308 min
- half-life [1, 10]: 302 min
- Tmax ([1]; oral, 80 mg, abexinostat continuous administration (BID, 4-h interval) on C1D1, 80 mg (n = 4), abexinostat value footnoted: 0.97 h after second dose): 4.78 h
- Tmax [1, 10]: 2.74 h
- MRT last ([1]; 40 mg): 2.8 h
- MRT last ([1]; 60 mg): 6.97 h
- MRT last ([1]; 80 mg): 3.47 h
- accumulation ([1]; on C1D7): slight accumulation
- absorption ([1]; oral): rapidly absorbed
- ORR ([2]; PCYC-0403, mantle cell lymphoma, 3/11): 27.3%
- median PFS ([2]; PCYC-0403, mantle cell lymphoma): 3.9 months
- CR, patients [2, 11]: 1
- PR, patients [2, 11]: 8
- ORR ([2]; PCYC-0403, r/r FL patients, 9/14): 64.3%
- DCR ([2]; PCYC-0403, r/r FL patients, 12/14): 85.7%
- median PFS ([2]; PCYC-0403, r/r FL patients): 20.5 months
- TEAE: Abnormal ST segment on electrocardiogram ([3]; 40 mg BID (n = 4), Any grade): 0 n (%)
- TEAE: Abnormal T-wave on electrocardiogram ([3]; 40 mg BID (n = 4), Any grade): 0 n (%)
- TEAE: Anemia ([3]; 40 mg BID (n = 4), Any grade): 1 (25.0) n (%)
- TEAE: Any TEAEs ([3]; 40 mg BID (n = 4), Any grade): 4 (100) n (%)
- TEAE: Diarrhea ([3]; 40 mg BID (n = 4), Any grade): 0 n (%)
- TEAE: Elevated low-density lipoprotein ([3]; 40 mg BID (n = 4), Any grade): 1 (25.0) n (%)
- TEAE: Elevated α-hydroxybutyrate dehydrogenase ([3]; 40 mg BID (n = 4), Any grade): 1 (25.0) n (%)
- TEAE: Fatigue ([3]; 40 mg BID (n = 4), Any grade): 1 (25.0) n (%)
- TEAE: Hypercholesterolemia ([3]; 40 mg BID (n = 4), Any grade): 1 (25.0) n (%)
- TEAE: Hyperglycemia ([3]; 40 mg BID (n = 4), Any grade): 1 (25.0) n (%)
- TEAE: Hypertriglyceridemia ([3]; 40 mg BID (n = 4), Any grade): 1 (25.0) n (%)
- TEAE: Hyperuricemia ([3]; 40 mg BID (n = 4), Any grade): 1 (25.0) n (%)
- TEAE: Hypoalbuminemia ([3]; 40 mg BID (n = 4), Any grade): 2 (50.0) n (%)
- TEAE: Hypoproteinemia ([3]; 40 mg BID (n = 4), Any grade): 1 (25.0) n (%)
- TEAE: Leukopenia ([3]; 40 mg BID (n = 4), Any grade): 0 n (%)
- TEAE: Lymphopenia ([3]; 40 mg BID (n = 4), Any grade): 0 n (%)
- TEAE: Nausea ([3]; 40 mg BID (n = 4), Any grade): 0 n (%)
- TEAE: Neutropenia ([3]; 40 mg BID (n = 4), Any grade): 1 (25.0) n (%)
- TEAE: Thrombocytopenia ([3]; 40 mg BID (n = 4), Any grade): 2 (50.0) n (%)
- TEAE: Urinary white blood cell positivity ([3]; 40 mg BID (n = 4), Any grade): 1 (25.0) n (%)
- TEAE: Any TEAEs ([3]; 40 mg BID (n = 4), ≥ Grade 3): 1 (25.0) n (%)
- TEAE: Thrombocytopenia ([3]; 40 mg BID (n = 4), ≥ Grade 3): 1 (25.0) n (%)
- Dose interruption ([3]; 40 mg BID group, due to thrombocytopenia): one patient
- TEAE: Abnormal ST segment on electrocardiogram ([3]; 60 mg BID (n = 3), Any grade): 1 (33.3) n (%)
- TEAE: Abnormal T-wave on electrocardiogram ([3]; 60 mg BID (n = 3), Any grade): 1 (33.3) n (%)
- TEAE: Anemia ([3]; 60 mg BID (n = 3), Any grade): 1 (33.3) n (%)
- TEAE: Any TEAEs ([3]; 60 mg BID (n = 3), Any grade): 3 (100) n (%)
- TEAE: Diarrhea ([3]; 60 mg BID (n = 3), Any grade): 1 (33.3) n (%)
- TEAE: Elevated low-density lipoprotein ([3]; 60 mg BID (n = 3), Any grade): 2 (66.7) n (%)
- TEAE: Elevated α-hydroxybutyrate dehydrogenase ([3]; 60 mg BID (n = 3), Any grade): 1 (33.3) n (%)
- TEAE: Fatigue ([3]; 60 mg BID (n = 3), Any grade): 1 (33.3) n (%)
- TEAE: Hypercholesterolemia ([3]; 60 mg BID (n = 3), Any grade): 1 (33.3) n (%)
- TEAE: Hyperglycemia ([3]; 60 mg BID (n = 3), Any grade): 0 n (%)
